ChEMBL document CHEMBL1152594, “The design and optimization of a series of 2-(pyridin-2-yl)-1H-benzimidazole compounds as allosteric glucokinase activators” (Bioorg Med Chem, 2009)
Active and inactive are the calls of the source. The calls are words filed in the database; no cut-off is given here.

Experiments:
Hexokinase-4 [1] = biological target: T1, Hexokinase-4 (Homo sapiens, UniProt P35557); assay: Activation of human liver glucokinase expressed in Escherichia coli at 2.5 mM glucose concentration by glucose-6-phosphate coupled continuous spectrophotometric assay
T1 sequence (P35557 whole entry): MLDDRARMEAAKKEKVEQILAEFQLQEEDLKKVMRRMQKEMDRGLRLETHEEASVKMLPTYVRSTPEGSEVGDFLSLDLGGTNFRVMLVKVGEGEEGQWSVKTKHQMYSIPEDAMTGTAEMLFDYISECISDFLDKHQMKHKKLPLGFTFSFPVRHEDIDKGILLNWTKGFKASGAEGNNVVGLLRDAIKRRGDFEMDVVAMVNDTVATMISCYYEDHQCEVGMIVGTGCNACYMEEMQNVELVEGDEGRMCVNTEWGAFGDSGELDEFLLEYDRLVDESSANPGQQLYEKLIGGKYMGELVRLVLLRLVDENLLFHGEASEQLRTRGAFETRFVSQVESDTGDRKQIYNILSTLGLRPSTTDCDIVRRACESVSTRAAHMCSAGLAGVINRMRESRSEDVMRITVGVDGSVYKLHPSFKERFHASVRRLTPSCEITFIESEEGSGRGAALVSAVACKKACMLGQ

Hexokinase-4 [2] = biological target: T1, Hexokinase-4; assay: Activation of human liver glucokinase expressed in Escherichia coli at 10 mM glucose concentration by glucose-6-phosphate coupled continuous spectrophotometric assay
[3] = Half life in Beagle dog at 0.3 mg/kg, iv and 1 mg/kg, po; conditions: in vivo
[4] = Plasma clearance in Sprague-Dawley rat at 1 mg/kg, iv and 3 mg/kg, po; format: ADME, organism-based
Outline: (§1)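 Male SD rats received 1 mg/kg iv or 3 mg/kg po. Plasma AUC, Cmax, T1/2, CLp and oral bioavailability (F) were derived from these dosings.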

Rattus norvegicus [5] = assay: Hypoglycemic efficacy in Wistar rat assessed as reduction in area under the glucose curve at 3 mg/kg, po by oral glucose tolerance test; format: functional; set-up: scale not given: the % may be the effect or the level left
Outline: (§2)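 In the Wistar rat OGTT, the compound was given orally. […] Groups were compared by one-way ANOVA followed by Dunnett's test, with significance at p < 0.05.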

[6] = Half life in Sprague-Dawley rat at 1 mg/kg, iv and 3 mg/kg, po; format: ADME, organism-based; conditions: in vivo
Outline: as §1

Mus musculus = assay: Hypoglycemic efficacy in high-fat diet-induced mouse assessed as acute glucose lowering at 10 mg/kg, po; format: functional, organism-based; set-up: dose 10 mg/kg
Outline: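 They received compound orally in 0.5% methylcellulose vehicle, or vehicle alone. Blood glucose was measured just before dosing and at 1, 2, 3 and 4 h after.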

[7] = Cmax in Sprague-Dawley rat at 1 mg/kg, iv and 3 mg/kg, po; format: ADME, organism-based; conditions: in vivo
Outline: as §1

[8] = Oral bioavailability in Sprague-Dawley rat at 3 mg/kg, po; format: ADME, organism-based; conditions: in vivo
Outline: as §1

[9] = AUC in Sprague-Dawley rat at 1 mg/kg, iv and 3 mg/kg, po; format: ADME, organism-based; conditions: plasma
Outline: as §1

[10] = Oral bioavailability in Beagle dog at 1 mg/kg, po; conditions: in vivo
Rattus norvegicus [11] = assay: Hypoglycemic efficacy in Wistar rat assessed as reduction in area under the glucose curve at 1 mg/kg, po by oral glucose tolerance test; format: functional; set-up: scale not given: the % may be the effect or the level left
Outline: as §2

[12] = Cmax in Beagle dog at 0.3 mg/kg, iv and 1 mg/kg, po; conditions: in vivo
[13] = AUC in Beagle dog at 0.3 mg/kg, iv and 1 mg/kg, po; conditions: plasma

CCS(=O)(=O)c1ccc(Oc2cc3nc(-c4ccccn4)[nH]c3cc2CNC(C)=O)cc1
EC50 (Hexokinase-4 [1]): 1410 nM | EC50 (Hexokinase-4 [2]): 220 nM

CCS(=O)(=O)c1ccc(Oc2cc3nc(-c4ccccn4)[nH]c3cc2Cc2nnnn2C)cc1
EC50 (Hexokinase-4 [1]): 410 nM | EC50 (Hexokinase-4 [2]): 70 nM

CCS(=O)(=O)c1ccc(Oc2cc3nc(-c4ccccn4)[nH]c3cc2CN2C(=O)CCC2=O)cc1
half-life [3]: 6.4 h | clearance [4]: 32 mL/min/kg | Activity (Rattus norvegicus [5]): 27% | half-life [6]: 0.6 h | Activity (Mus musculus): Active | Cmax [7]: 400 nM | EC50 (Hexokinase-4 [1]): 160 nM | bioavailability [8]: 16% | AUC [9]: 0.5 µM·h | EC50 (Hexokinase-4 [2]): 40 nM | bioavailability [10]: 41% | Activity (Rattus norvegicus [11]): 19% | Cmax [12]: 400 nM | AUC [13]: 4 µM·h

CCS(=O)(=O)c1ccc(Oc2cc3nc(-c4ccccn4)[nH]c3cc2Cn2ccnc2)cc1
EC50 (Hexokinase-4 [1]): 430 nM | EC50 (Hexokinase-4 [2]): 120 nM

CCS(=O)(=O)c1ccc(Oc2cc3nc(-c4ccccn4)[nH]c3cc2CN2C(=O)CN(C)C2=O)cc1
EC50 (Hexokinase-4 [1]): 180 nM | EC50 (Hexokinase-4 [2]): 60 nM

CCS(=O)(=O)c1ccc(Oc2cc3nc(-c4ccccn4)[nH]c3cc2CN2CCCC2=O)cc1
Activity (Mus musculus): Active | EC50 (Hexokinase-4 [1]): 350 nM | EC50 (Hexokinase-4 [2]): 60 nM

CCS(=O)(=O)c1ccc(Oc2cc3nc(-c4ccccn4)[nH]c3cc2CN2CCN(C)C2=O)cc1
EC50 (Hexokinase-4 [1]): 320 nM | EC50 (Hexokinase-4 [2]): 80 nM

CCS(=O)(=O)c1ccc(Oc2cc3nc(-c4ccccn4)[nH]c3cc2CN(C)C(C)=O)cc1
Activity (Mus musculus): Active | EC50 (Hexokinase-4 [1]): 300 nM | EC50 (Hexokinase-4 [2]): 70 nM

CCS(=O)(=O)c1ccc(Oc2cc3[nH]c(-c4ccccn4)nc3cc2CCC(=O)N(C)C)cc1
EC50 (Hexokinase-4 [1]): 620 nM | EC50 (Hexokinase-4 [2]): 120 nM

CCS(=O)(=O)c1ccc(Oc2cc3nc(-c4ccccn4)[nH]c3cc2CN2CCCC2)cc1
EC50 (Hexokinase-4 [1]): > 5000 nM | EC50 (Hexokinase-4 [2]): > 5000 nM

CCS(=O)(=O)c1ccc(Oc2cc3nc(-c4ccccn4)[nH]c3cc2CN2CCNC2=O)cc1
EC50 (Hexokinase-4 [1]): > 5000 nM | EC50 (Hexokinase-4 [2]): > 5000 nM

CCN(Cc1cc2nc(-c3ccccn3)[nH]c2cc1Oc1ccc(S(=O)(=O)CC)cc1)C(C)=O
EC50 (Hexokinase-4 [1]): 500 nM | EC50 (Hexokinase-4 [2]): 110 nM

CCS(=O)(=O)c1ccc(Oc2cc3nc(-c4ccccn4)[nH]c3cc2CN2CCCS2(=O)=O)cc1
EC50 (Hexokinase-4 [1]): 460 nM | EC50 (Hexokinase-4 [2]): 90 nM

CCS(=O)(=O)c1ccc(Oc2cc3nc(-c4ccccn4)[nH]c3cc2CN2CCOCC2=O)cc1
EC50 (Hexokinase-4 [1]): 280 nM | EC50 (Hexokinase-4 [2]): 100 nM

CCS(=O)(=O)c1ccc(Oc2cc3nc(-c4ccccn4)[nH]c3cc2CN2CCOC2=O)cc1
Activity (Mus musculus): inactive | EC50 (Hexokinase-4 [1]): 250 nM | EC50 (Hexokinase-4 [2]): 60 nM

CCS(=O)(=O)c1ccc(Oc2cc3nc(-c4ccccn4)[nH]c3cc2CN2C(=O)COC2=O)cc1
Activity (Mus musculus): inactive | EC50 (Hexokinase-4 [1]): 90 nM | EC50 (Hexokinase-4 [2]): 20 nM
